Experimental data from ChEMBL document CHEMBL3627693, “Novel aminotetrazole derivatives as selective STAT3 non-peptide inhibitors” (Eur J Med Chem, 2015).
Activity calls are given as the source filed them. No cut-off for these calls is given here.

How the values were obtained:
[1] = test system: MDA-MB-231; assay: Cytotoxicity against human MDA-MB-231 cells transfected with STAT3C assessed as decrease in cell proliferation after 72 hrs by MTT assay; format: functional, cell-based
[2] = test system: CD4-positive T cell; assay: Induction of polarization of C57BL/6 mouse spleen naive CD4+ lymphocytes into Th17 lymphocytes assessed as decrease in FoxP3 transcription at 50 uM; format: functional, tissue-based
[3] = target: T1, Signal transducer and activator of transcription 3 (Homo sapiens, UniProt P40763); conditions: HeLa, 100 uM
T1 sequence (P40763 whole entry): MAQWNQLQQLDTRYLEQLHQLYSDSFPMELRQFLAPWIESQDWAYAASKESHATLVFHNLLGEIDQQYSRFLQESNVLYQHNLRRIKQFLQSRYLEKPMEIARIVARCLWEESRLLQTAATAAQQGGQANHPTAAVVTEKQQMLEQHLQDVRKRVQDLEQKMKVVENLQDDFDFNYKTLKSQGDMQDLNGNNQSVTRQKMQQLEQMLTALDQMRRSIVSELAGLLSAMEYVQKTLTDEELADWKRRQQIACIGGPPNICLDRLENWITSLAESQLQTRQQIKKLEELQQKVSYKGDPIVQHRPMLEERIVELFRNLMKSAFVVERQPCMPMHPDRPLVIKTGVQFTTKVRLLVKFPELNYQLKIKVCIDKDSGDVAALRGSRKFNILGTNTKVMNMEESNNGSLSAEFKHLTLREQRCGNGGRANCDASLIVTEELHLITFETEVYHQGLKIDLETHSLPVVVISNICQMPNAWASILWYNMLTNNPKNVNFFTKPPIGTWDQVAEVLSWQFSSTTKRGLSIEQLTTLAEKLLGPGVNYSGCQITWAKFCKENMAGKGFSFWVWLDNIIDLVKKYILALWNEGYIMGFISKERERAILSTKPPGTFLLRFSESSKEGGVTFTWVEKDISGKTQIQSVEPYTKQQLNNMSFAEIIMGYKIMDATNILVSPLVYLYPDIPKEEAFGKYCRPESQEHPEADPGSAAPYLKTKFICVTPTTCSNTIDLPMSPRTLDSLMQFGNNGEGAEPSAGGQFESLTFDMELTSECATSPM

[4] = target: T1, Signal transducer and activator of transcription 3; conditions: HeLa, 100 uM; remark: listed apart in the source
[5] = test system: CD4-positive T cell; assay: Induction of polarization of C57BL/6 mouse spleen naive CD4+ lymphocytes into Treg lymphocytes assessed as decrease in ROR-gamma-t transcription at 50 uM; format: functional, tissue-based
[6] = test system: PBL; assay: Induction IFN-gamma production in human PBL cells co-cultured with HT29 cells at 50 uM after 24 hrs by ELISA; format: functional, cell-based
[7] = test system: B9; assay: Cytotoxicity against mouse B9 cells assessed as decrease in cell proliferation at 50 uM after 72 hrs by MTT assay; format: functional, cell-based
[8] = target: T2, Signal transducer and activator of transcription 1-alpha/beta (Homo sapiens) (UniProt P42224); assay: Inhibition of STAT1 (unknown origin) expressed in IFN-gamma induced human HeLa cells at 50 uM incubated for 1 hr by luciferase reporter gene assay; format: cell-based
T2 sequence (whole entry): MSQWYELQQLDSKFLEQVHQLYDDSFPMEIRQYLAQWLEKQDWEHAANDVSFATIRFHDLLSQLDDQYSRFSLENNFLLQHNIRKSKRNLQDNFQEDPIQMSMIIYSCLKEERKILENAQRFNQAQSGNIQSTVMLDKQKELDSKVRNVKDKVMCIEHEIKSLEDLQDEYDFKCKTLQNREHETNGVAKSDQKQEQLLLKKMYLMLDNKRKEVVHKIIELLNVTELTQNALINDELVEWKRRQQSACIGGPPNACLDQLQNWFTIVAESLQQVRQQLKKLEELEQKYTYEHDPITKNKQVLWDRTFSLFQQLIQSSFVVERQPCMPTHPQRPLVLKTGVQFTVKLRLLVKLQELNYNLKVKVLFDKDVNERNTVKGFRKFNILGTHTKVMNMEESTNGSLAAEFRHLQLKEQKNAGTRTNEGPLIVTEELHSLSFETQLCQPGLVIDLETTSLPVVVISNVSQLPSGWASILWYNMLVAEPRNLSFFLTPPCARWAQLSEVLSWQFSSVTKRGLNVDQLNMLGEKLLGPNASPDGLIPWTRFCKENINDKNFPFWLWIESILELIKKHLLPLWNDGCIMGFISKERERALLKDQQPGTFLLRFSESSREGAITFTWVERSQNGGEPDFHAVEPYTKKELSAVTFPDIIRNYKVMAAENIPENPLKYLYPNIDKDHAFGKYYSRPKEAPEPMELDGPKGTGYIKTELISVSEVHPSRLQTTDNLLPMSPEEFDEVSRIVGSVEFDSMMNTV

[9] = target: T1, Signal transducer and activator of transcription 3; assay: Displacement of fluorescent peptide 5-FAM-G(pTyr)LPQTV-CONH2 from GST-tagged full-length human STAT3 preincubated for 60 mins followed by fluorescent peptide addition measured after 30 mins by fluorescence polarization assay
How it was run: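 Full-length GST-STAT3 (100 nM) preincubated 60 min at room temperature with compound at various concentrations or vehicle, in 50 mM NaCl, 10 mM Hepes pH 7.5, 1 mM EDTA, 0.01% Triton X-100, 2 mM DTT. Labelled peptide then added to 10 nM final, 30 min room temperature. FP read with excitation 480, emission 535 (P and S pol).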

[10] = test system: CD4-positive T cell; assay: Induction of polarization of C57BL/6 mouse spleen naive CD4+ lymphocytes into Th1 lymphocytes assessed as decrease in Tbet transcription; format: functional, tissue-based
[11] = test system: CD4-positive T cell; assay: Induction of polarization of C57BL/6 mouse spleen naive CD4+ lymphocytes into Treg lymphocytes assessed as decrease in FoxP3 transcription at 50 uM; format: functional, tissue-based
[12] = test system: CD4-positive T cell; assay: Induction of polarization of C57BL/6 mouse spleen naive CD4+ lymphocytes into Th17 lymphocytes assessed as decrease in ROR-gamma-t transcription at 50 uM; format: functional, tissue-based
[13] = target: T2, Signal transducer and activator of transcription 1-alpha/beta (Homo sapiens); assay: Displacement of fluorescent peptide 5-FAM-G(pTyr)YIKTE- CONH2 from GST-tagged human STAT1b preincubated for 60 mins followed by fluorescent peptide addition measured after 30 mins by fluorescence polarization assay
How it was run: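 GST-tagged human STAT1b preincubated 60 min at room temperature with compound at various concentrations or vehicle in 50 mM NaCl, 10 mM Hepes pH 7.5, 1 mM EDTA, 0.01% Triton X-100, 2 mM DTT. Labelled peptide added to 10 nM final, 30 min room temperature. Fluorescence polarization read with excitation 480, emission 535.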

[14] = test system: MDA-MB-231; assay: Cytotoxicity against human MDA-MB-231 cells assessed as decrease in cell proliferation after 72 hrs by MTT assay; format: functional, cell-based
[15] = target: T1, Signal transducer and activator of transcription 3; assay: Inhibition of STAT3 (unknown origin) expressed in Oncostatin M induced human HeLa cells at 50 uM incubated for 1 hr by luciferase reporter gene assay; format: cell-based
[16] = target: T1, Signal transducer and activator of transcription 3; assay: Inhibition of STAT3 (unknown origin) expressed in Oncostatin M induced human HeLa cells incubated for 1 hr by luciferase reporter gene assay
[17] = test system: HeLa; assay: Cytotoxicity against human HeLa cells at 50 uM; format: cell-based

| SMILES | Activity [1] | Activity [2] | inhibition [3] | inhibition [4] | Activity [5] | Activity [6] | Activity [7] | inhibition [8] [%] | Activity [9] | Activity [10] | Activity [11] | Activity [12] | Activity [13] | Activity [14] | inhibition [15] | IC50 [16] [µM] | Activity [17] |
| --- | --- | --- | --- | --- | --- | --- | --- | --- | --- | --- | --- | --- | --- | --- | --- | --- | --- |
| COc1cc(CNc2nn[nH]n2)cc(Cl)c1OCc1ccc([N+](=O)[O-])cc1 | inactive | Active | Active | Active | Active | Active | Dose-dependent effect | 15.7 | Active | inactive | Active | Active | inactive | Dose-dependent effect | 70.2% | 25.7 | – |
| CCOc1cc(/C=C(\C#N)C(=O)NC2CCCCC2C)ccc1OCC(=O)O (stereo not drawn) | – | – | – | – | – | – | – | – | – | – | – | – | – | – | Active | – | Toxic |
